Assay results from ChEMBL document CHEMBL1212784, “Structure-microbicidal activity relationship of synthetic fragments derived from the antibacterial alpha-helix of human lactoferrin” (2010).
≈ marks a conversion by molar mass, not a printed value. Non-standard residues stand in square brackets, D forms with d. Residues, ends and D or L forms follow the SMILES beside them. Nle = CCCC[C@H](N)C(=O)O; Orn = NCCC[C@H](N)C(=O)O

How the values were obtained:
[1] = Antimicrobial activity against Escherichia coli O6 K5 incubated in diluted brain heart infusion medium; format: functional
Summary of the method: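 Microplate assay in diluted BHI (1/100 of 3.4%, pH 6.7 to 6.9), log-phase cells at ~2 × 10^5 cells/ml, twofold peptide dilutions, 2 h at 37°C in humid chamber; drops plated on blood agar, CFU counted; MMC99 = minimum concentration giving ≥99% killing of inoculum; duplicates.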

Staphylococcus aureus [2] = experiment: Antimicrobial activity against methicillin resistant Staphylococcus aureus MRS3525 incubated in diluted brain heart infusion medium; format: functional
Summary of the method: (§1)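 Log-phase cells (BHI overnight at 37°C with shaking, subcultured 2 h, washed) at about 2 × 10^5 cells/ml final, exposed to twofold peptide dilutions in duplicate or triplicate. Medium: BHIdil (1/100 of 3.4% BHI, pH 6.7–6.9) or 1% Bactopeptone (pH 7.0). 2 h at 37°C, humid. 5-μl drops plated on blood agar overnight for CFU. MMC99 is the lowest concentration giving ≥99% kill.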

Candida albicans [3] = experiment: Antimicrobial activity against […] Candida albicans ATCC […] incubated in diluted brain heart infusion medium; format: functional; conditions: ATCC 6454; summary of the method: as §1
Staphylococcus aureus [4] = experiment: Antimicrobial activity against methicillin resistant Staphylococcus aureus MRS3525 incubated in bactopeptone; format: functional; summary of the method: as §1
[5] = Antimicrobial activity against Escherichia coli O6 K5 incubation in bactopeptone; format: functional
Summary of the method: (§2)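 Microplate killing assay in 1% Bactopeptone (pH 7.0). Log-phase organisms (BHI overnight, 2 h subculture, 37°C, washed), final ~2 × 10^5 cells/ml, with twofold peptide dilutions, 37°C humid chamber 2 h (or 20 h where stated). 5 μl drops plated on blood agar overnight; MMC99 = lowest concentration giving ≥99% inoculum reduction; duplicates.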

Candida albicans [6] = experiment: Antimicrobial activity against Candida albicans ATCC […] incubation in bactopeptone; format: functional; conditions: ATCC 64549; summary of the method: as §2
Enterococcus faecalis = experiment: Antimicrobial activity against Enterococcus faecalis ATCC 19433 using in brain heart infusion medium(dil) after 2 hrs at 25 ug/ml; format: functional
Summary of the method: (§3)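 Single-concentration screen: log-phase organisms (~2 × 10^5 cells/ml) incubated 2 h at 37°C in diluted BHI (1/100 of 3.4%, pH 6.7 to 6.9) with 25 μg/ml peptide (10 μg/ml for E. coli O6 and C. albicans); viable counts on blood agar; scored as ≥99% killed or not; duplicates.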

[7] = test system: Staphylococcus epidermidis; experiment: Antimicrobial activity against Staphylococcus epidermidis CCUG 18000A using in brain heart infusion medium(dil) after 2 hrs at 25 ug/ml; format: functional; summary of the method: as §3
Staphylococcus aureus [8] = experiment: Antimicrobial activity against Staphylococcus aureus 1800 (CCUG 1800) using in brain heart infusion medium(dil) after 2 hrs at 25 ug/ml; format: functional; summary of the method: as §3
Klebsiella pneumoniae = experiment: Antimicrobial activity against Klebsiella pneumoniae CCUG 9997 using in brain heart infusion medium(dil) after 2 hrs at 25 ug/ml; format: functional; summary of the method: as §3
Pseudomonas aeruginosa = experiment: Antimicrobial activity against Pseudomonas aeruginosa CCUG 551 using in brain heart infusion medium(dil) after 2 hrs at 25 ug/ml; format: functional; summary of the method: as §3
Escherichia coli [9] = experiment: Antimicrobial activity against Escherichia coli O14 using in brain heart infusion medium(dil) after 2 hrs at 25 ug/ml; format: functional; summary of the method: as §3
Escherichia coli [10] = experiment: Antimicrobial activity against Escherichia coli O6 using in brain heart infusion medium(dil) after 2 hrs at 10 ug/ml; format: functional; summary of the method: as §3
Candida albicans [11] = experiment: Antimicrobial activity against Candida albicans ATCC […] using in brain heart infusion medium(dil) after 2 hrs at 10 ug/ml; format: functional, ATCC 64549; summary of the method: as §3
Staphylococcus aureus [12] = experiment: Antimicrobial activity against Staphylococcus aureus 1800 (CCUG 1800) incubation in bactopeptone; format: functional; summary of the method: as §2

MIC99 (Staphylococcus aureus [12]) | Compound | MIC99 [1] | MIC99 (Staphylococcus aureus [2]) | MIC99 (Candida albicans [3]) | MIC99 (Staphylococcus aureus [4]) | MIC99 [5] | MIC99 (Candida albicans [6]) | other results
– | H-CFQWARNMRKVR-OH | 12 µg/mL | 3.5 µg/mL | 12 µg/mL | 100 µg/mL | 50 µg/mL | 50 µg/mL | –
– | H-CFQAQRNMRKVR-OH | 25 µg/mL | 14 µg/mL | 12 µg/mL | > 100 µg/mL | > 100 µg/mL | > 100 µg/mL | –
– | H-PEATKCFQWQRNMRKVR-OH | – | – | – | – | – | – | Activity (Enterococcus faecalis): >=99%; Activity [7]: >=99%; Activity (Staphylococcus aureus [8]): >=99%; Activity (Klebsiella pneumoniae): <99%; Activity (Pseudomonas aeruginosa): <99%; Activity (Escherichia coli [9]): <99%; Activity (Escherichia coli [10]): <99%; Activity (Candida albicans [11]): <99%
– | H-CFQWQRNMRKVA-OH | 12 µg/mL | 7 µg/mL | 25 µg/mL | > 100 µg/mL | > 100 µg/mL | > 100 µg/mL | –
– | H-CFQWQRNMRKAR-OH | 12 µg/mL | 3.5 µg/mL | 25 µg/mL | > 100 µg/mL | 50 µg/mL | 50 µg/mL | –
50 µg/mL (≈ 30.5 µM) | CCCC[C@H](NC(=O)[C@H](Cc1c[nH]c2ccccc12)NC(=O)[C@H](CCC(N)=O)NC(=O)[C@H](Cc1ccccc1)NC(=O)[C@@H](N)CS)C(=O)N[C@@H](CCCNC(=N)N)C(=O)N[C@@H](CC(N)=O)C(=O)N[C@@H](CCSC)C(=O)N[C@@H](CCCNC(=N)N)C(=O)N[C@@H](CCCCN)C(=O)N[C@H](C(=O)N[C@@H](CCCNC(=N)N)C(=O)O)C(C)C (H-CFQW[Nle]RNMRKVR-OH) | – | – | – | – | 50 µg/mL (≈ 30.5 µM) | 25 µg/mL (≈ 15.3 µM) | –
12 µg/mL | H-CFQWKRAMRKVR-OH | – | – | – | – | 12 µg/mL | 12 µg/mL | –
50 µg/mL (≈ 30.3 µM) | CSCC[C@H](NC(=O)[C@H](CCCN)NC(=O)[C@H](CCCNC(=N)N)NC(=O)[C@H](CCC(N)=O)NC(=O)[C@H](Cc1c[nH]c2ccccc12)NC(=O)[C@H](CCC(N)=O)NC(=O)[C@H](Cc1ccccc1)NC(=O)[C@@H](N)CS)C(=O)N[C@@H](CCCNC(=N)N)C(=O)N[C@@H](CCCCN)C(=O)N[C@H](C(=O)N[C@@H](CCCNC(=N)N)C(=O)O)C(C)C (H-CFQWQR[Orn]MRKVR-OH) | – | – | – | – | 25 µg/mL (≈ 15.1 µM) | 25 µg/mL (≈ 15.1 µM) | –
– | H-QWQRNMRKVR-OH | – | – | – | – | – | – | Activity (Enterococcus faecalis): <99%; Activity [7]: <99%; Activity (Staphylococcus aureus [8]): <99%; Activity (Klebsiella pneumoniae): <99%; Activity (Pseudomonas aeruginosa): <99%; Activity (Escherichia coli [9]): <99%; Activity (Escherichia coli [10]): <99%; Activity (Candida albicans [11]): <99%
– | H-CFQWQANMRKVR-OH | 12 µg/mL | 7 µg/mL | 12 µg/mL | – | – | – | –
– | H-CAQWQRNMRKVR-OH | 12 µg/mL | 7 µg/mL | 12 µg/mL | – | – | – | –
50 µg/mL | H-CFALKKAMKKVR-OH | – | – | – | – | 25 µg/mL | 25 µg/mL | –
– | H-CFQWQRNARKVR-OH | 12 µg/mL | 3.5 µg/mL | 25 µg/mL | > 100 µg/mL | 50 µg/mL | 50 µg/mL | –
